Data reported in paper PMC8419008 (Structure (London, England : 1993), 2021).
Positions count from the first letter of the chain named. Entries after “also recorded” stand apart in the source; their conditions may differ.

Columns and labels:
[1] = target: T1, PHA7 (PLEKHA7 PH domain) (Homo sapiens, UniProt Q6IQ23); test: Liposome co-sedimentation assay; assay type: binding; details: pure diC16-PC liposomes or liposomes containing 10% molar diC16-PIP; SDS-PAGE
T1 sequence (Q6IQ23 164-285): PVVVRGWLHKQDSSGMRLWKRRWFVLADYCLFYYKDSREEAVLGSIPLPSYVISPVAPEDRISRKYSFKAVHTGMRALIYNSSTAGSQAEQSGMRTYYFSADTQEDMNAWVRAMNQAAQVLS
Outline: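 Small unilamellar vesicles made by bath sonication until translucent, from 100% diC16-PC or 9/1 diC16-PC/diC16-PI(4,5)P2 at 3 mg/mL. 200 uL vesicles mixed with 20 uM PH domain solution, 2 h at room temperature. Airfuge spin at 91,000 rpm for 20 h; supernatant and pellet analysed by SDS-PAGE.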

[2] = target: T2, PHA7 (PLEKHA7 PH domain, wild-type) (Homo sapiens, UniProt Q6IQ23); test: 1H/15N HSQC NMR chemical shift perturbation of 15N-labeled PHA7; assay type: binding; details: 15°C; for NMR spectral change of PHA7 on incubation with nanodiscs: 1.5 molar equivalents of nanodiscs, 100% diC16-PC or 10% molar diC16-PIP; for NMR spectral perturbation / binding of PHA7: soluble or short-chain ligand, 1.5 molar equivalents
T2 sequence (Q6IQ23 164-285): T1 sequence (Q6IQ23 164-285)
Outline: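 Human PLEKHA7 PH domain expressed as a GST fusion in E. coli BL21 in M9 with (15NH4)2SO4, then cleaved with HRV 3C, purified by cation exchange and gel filtration. Added directly to preformed MSP1D1Δh5 nanodiscs (100% diC16-PC, or 9/1 diC16-PC with diC16-PI(3,4,5)P3, -PI(4,5)P2 or -PI(3,4)P2). Read-out: 1H/15N chemical shift perturbations.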

[3] = target: T3, PLEKHA7 PH domain (PHA7, wild-type) (Homo sapiens, UniProt Q6IQ23); test: ITC titration of wild-type PHA7 with soluble IP headgroups or PIP nanodiscs; details: read-out: ITC Kd, PHA7; soluble IP headgroups; 23°C; single-site binding model; average of triplicate
T3 sequence (Q6IQ23 164-285): T1 sequence (Q6IQ23 164-285)

[4] = target: T4, PHA7-D175K (PLEKHA7 PH domain mutant) (Homo sapiens, UniProt Q6IQ23, D175K); test: ITC titration of mutant PHA7-D175K with soluble IP headgroups or PIP nanodiscs; assay type: binding; details: soluble IP headgroups; for Kd: read-out: ITC Kd, PHA7-D175K, 23°C, single-site binding model, average of triplicate; for greater affinity of PHA7-D175K compared to wild-type: ITC
T4 sequence (Q6IQ23 164-285 D175K): T1 sequence (Q6IQ23 164-285) with D12K
Outline: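 ITC run at 23°C in 15 mM Tris pH 7.6, 70 mM NaCl, 0.5 mM TCEP. Cell held 50 μM protein; syringe held 0.5 mM soluble IP headgroup. Protein concentration was set by A280. Integrated heats were fitted to a single-site binding model to obtain dissociation constants.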

| co-sedimentation of PHA7 with liposomes [1] | NMR spectral change of PHA7 on incubation with nanodiscs [2] | Kd [3] [µM] | Kd [4] [µM] | greater affinity of PHA7-D175K compared to wild-type [4] | Compound | NMR spectral perturbation / binding of PHA7 [2] |
| --- | --- | --- | --- | --- | --- | --- |
| abundant co-sedimentation | effectively obliterated | – | – | – | phosphatidyl inositol (3,4,5) triphosphate [PI(3,4,5)P3] | – |
| does not sediment | no detectable NMR spectral changes | – | – | – | CCCCCCCCCCCCCCCC(=O)OC[C@H](COP(=O)([O-])OCC[N+](C)(C)C)OC(=O)CCCCCCCCCCCCCCC [diC16-PC, dipalmitoyl-phosphatidyl-choline] | – |

Further lines, the compound ahead of its results:

| Compound | co-sedimentation of PHA7 with liposomes [1] | NMR spectral change of PHA7 on incubation with nanodiscs [2] | Kd [3] [µM] | Kd [4] [µM] | greater affinity of PHA7-D175K compared to wild-type [4] | NMR spectral perturbation / binding of PHA7 [2] |
| --- | --- | --- | --- | --- | --- | --- |
| O=P(O)(O)OC1[C@H](O)[C@H](OP(=O)(O)O)C(OP(=O)(O)O)[C@H](OP(=O)(O)O)[C@H]1O (stereo partly drawn) [IP(3,4,5)P3, inositol (1,3,4,5) tetraphosphate] | – | – | 30.1 ± 2.3 | 3.5 ± 0.5 | nine-fold | weak binding interaction with fast exchange binding dynamics |
| CCCCCCCC(=O)OC[C@H](COP(=O)(O)OC1[C@H](O)[C@H](O)C(O)[C@H](O)[C@H]1O)OC(=O)CCCCCCC (stereo partly drawn) [diC8-PI] | – | – | – | – | – | no perturbations; also recorded: does not bind |
| O=P(O)(O)O[C@@H]1[C@H](O)[C@H](O)[C@@H](OP(=O)(O)O)[C@H](OP(=O)(O)O)[C@H]1O [IP(4,5)P2, inositol (1,4,5) triphosphate] | – | – | 30.5 ± 0.6 | 10.7 ± 0.2 | three-fold | – |
